# Compound activity deposited in PubChem BioAssay by several laboratories.
# DAT uptake mod = modulates human dopamine transporter uptake under cocaine. Q01959. LLC-PK1 hDAT cells, [14C]-dopamine uptake with cocaine IC80; actives deviate in either direction. B-score at 10 µM. 110,000 compounds, 1.3% hits. AID 449768;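 active = Z score or B-score, a plate-position-corrected score, falls beyond the plate's 99.7% confidence bounds, in either direction; inactive = both scores lie inside the 99.7% bounds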
# Target sequence (Q01959 whole entry, looked up): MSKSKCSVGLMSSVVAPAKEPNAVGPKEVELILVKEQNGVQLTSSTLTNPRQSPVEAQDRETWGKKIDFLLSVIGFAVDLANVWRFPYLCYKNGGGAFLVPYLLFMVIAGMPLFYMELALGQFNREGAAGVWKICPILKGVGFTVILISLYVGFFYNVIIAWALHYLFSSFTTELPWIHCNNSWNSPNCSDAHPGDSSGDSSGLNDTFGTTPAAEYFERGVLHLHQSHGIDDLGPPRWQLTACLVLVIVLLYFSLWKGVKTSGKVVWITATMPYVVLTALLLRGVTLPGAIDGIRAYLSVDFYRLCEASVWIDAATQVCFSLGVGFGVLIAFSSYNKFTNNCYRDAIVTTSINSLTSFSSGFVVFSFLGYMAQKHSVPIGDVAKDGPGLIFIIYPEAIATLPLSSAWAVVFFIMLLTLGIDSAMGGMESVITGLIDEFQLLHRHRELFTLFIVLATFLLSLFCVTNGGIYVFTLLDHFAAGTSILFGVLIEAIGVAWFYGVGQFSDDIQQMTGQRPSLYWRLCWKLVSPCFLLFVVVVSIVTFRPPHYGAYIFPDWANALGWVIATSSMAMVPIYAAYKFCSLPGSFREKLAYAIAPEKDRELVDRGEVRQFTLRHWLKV
# MMP13 inh = inhibitors of human MMP13; P45452; MMP-13 fTHP FRET cleavage, Mca fluorescence; inhibition, % at 4 µM; 65,000 compounds, 0.07% hits;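 active = inhibition above the mean of compound-free control plate wells plus 3 SD, cut at about 14% in these data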
# D1 mod = allosteric modulators of human D1 dopamine receptor; P21728; HEK293 D1, CRE-luciferase, dopamine EC30 potentiation; actives deviate in either direction; B-score at 10 µM; 58,000 compounds, 5.9% hits; AID 641;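 active = luminescence count or its row- and column-corrected plate score outside the 99.7% band of the plate's sample wells, on either side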
# Candida biofilm = kills Candida albicans biofilms | C. albicans biofilm + clotrimazole, Alamar Blue | inhibition, % at 6 µM | 85,000 compounds, 0.14% hits | AID 834;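 active = inhibition above 20%; inactive = inhibition below 20%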;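 also: preformed 24 hr biofilms exposed to compound for 48 hr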
# AP ELISA ortho = orthogonal test for alternative complement pathway inhibitors; Human serum alternative complement pathway, LPS-coated ELISA, C3 deposition; tested in compound mixtures; inhibition, % at 5 µM; 62,000 compounds, 0.08% hits; AID 1235;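 active = inhibition above 30% in each of the two pooled mixtures holding the compound, so the lower value exceeds 30%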
#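 Test system: human serum complement alternative pathway, C3 deposition onto LPS / Medium: Mg2+-EGTA GVB++ buffer containing human serum at 1:15 dilution / Probe or stimulus: Plate-bound LPS / Times: 1 h at 37 °C / Signal: ELISA with HRP anti-human C3 antibody, TMB substrate, absorbance 450 nm / Measure: percent inhibition / Repeats: two pool placements per compound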
# Numbers stand for hits; – = inactive; · = no result given. Many of the other results were omitted from the sample, so hits are more common in it than they were.
SMILES,DAT uptake mod,MMP13 inh,D1 mod,Candida biofilm,AP ELISA ortho
c1ccc2nc(-c3nc4ccccc4[nH]3)ccc2c1,–,–,-4.8,–,–
COc1cccc(/C=N\NC(=O)c2sc(N)nc2C)c1OC,–,·,·,·,·
CC(C)c1nc2oc3c(NCc4ccccn4)ncnc3c2c2c1COC(C)(C)C2,·,–,8.7,·,–
CCN(CC)C(=O)CSc1nc2sc(C)c(C)c2c(=O)[nH]1,3.5,–,·,–,–
CCn1c2ccccc2c2nnc(SCC(=O)Nc3c(C)n(C)n(-c4ccccc4)c3=O)nc21,–,·,·,·,·
COc1ccc(-c2nnn(CC(=O)NCc3ccccc3)n2)cc1OC,–,·,·,–,·
CCCc1cc(C(=O)NC2CCCCC2)no1,–,–,–,–,–
COc1ccc(Nc2nc(N)nc(CSc3nnc(N)s3)n2)cc1,–,·,·,–,·
O=P(CCCCCCCCCP(=O)(c1ccccc1)c1ccccc1)(c1ccccc1)c1ccccc1,2.9,·,·,·,·
O=C(Nc1ccc2c(c1)OCCO2)NC1(C(F)(F)F)Oc2ccccc2O1,-3,–,-3,–,–
CC(O)(CC(=O)O)CC(=O)O,–,·,·,·,·
CC(=O)Nc1cc2c(cc1NC(=O)Cn1nc(-c3ccc4c(c3)OCCO4)ccc1=O)OCCO2,–,·,·,·,·
CC(C)CNC(=O)C(=O)N/N=C/c1cccs1,–,·,·,·,·
CCn1cc(C(=O)O)c(=O)c2cc(F)c(N3CCN(C(=O)Nc4ccccc4)CC3)cc21,–,–,-2.2,–,–
CCn1c2ccccc2c2nnc(SCC(=O)NC(C(=O)OC)C(C)C)nc21 (stereo unspecified),·,–,3.7,–,–
Clc1ccc(N2CCN(c3ncnc4c3oc3ccccc34)CC2)cc1,–,–,–,–,–
O=C1c2cccnc2C(=O)N1C1CCCCC1,–,–,–,–,–
CCn1c(=O)cc(SCC(=O)NCCCN2CCN(c3ccccc3F)CC2)c2ccccc21,–,–,-3.5,–,–
CC1CCC2(CC1)NC(=O)c1ccccc1O2 (stereo unspecified),–,–,-2.4,–,–
CC(C)Cc1nc(N2CCN(C(=O)Cc3ccccc3)CC2)c(C#N)c2c1COC(C)(C)C2,·,–,·,–,·
CCOC(=O)c1cn(Cc2ccccc2)c(C(=O)OC(C)(C)C)c1O,–,·,·,·,·
CC(=O)Nc1ccc(OCC(O)CN2CCN(c3cccc(Cl)c3)CC2)cc1 (stereo unspecified),–,–,-3.1,–,–
CCCC(=Nc1ccc(N)cc1)C1=C(O)C(C(=O)OC)C(C)(C)CC1=O (stereo unspecified),–,·,·,–,·
Cc1ccc(C(=O)CCNc2ccc(Cl)cc2)o1,–,·,·,–,·
O=c1c2ccccc2cnn1-c1nc2ccccc2s1,·,–,-4.5,–,–
SMILES,DAT uptake mod,MMP13 inh,D1 mod,Candida biofilm,AP ELISA ortho
Cc1nc(NCCc2ccccc2F)c(C#N)c(C)c1[N+](=O)[O-],–,·,·,·,·
C/C(=N/NC(=O)c1ccoc1C)C12CC3CC(CC(C3)C1)C2,–,·,·,–,·
COc1ccc(-c2nnc(CSc3nc4ccccc4c(=O)n3C)o2)cc1OC,–,–,8.5,–,–
NC(=O)c1oc2ccccc2c1NC(=O)C1CCCCC1,–,–,–,21,–
Cc1c(-n2cc(C(=O)O)c(=O)c3cc(F)c(N4CCCC4)c(F)c32)c(=O)n(-c2ccccc2)n1C,–,–,2.7,–,–
O=C(CCCc1ccccc1)NCCN1CCOCC1,–,–,–,–,–
N=c1n(CCN2CCOCC2)c2ccccc2n1CC(O)COc1ccccc1 (stereo unspecified),–,–,–,–,–
CN(C)CCSc1nc(-c2ccccc2)nc2c1COC(C)(C)C2,3,·,·,–,·
CSc1nc(-c2ccccc2)nc2c1COC(C)(C)C2,–,–,–,–,–
Cc1ccc(S(=O)(=O)N2CCSC2)cc1C,–,·,·,–,·
CCOC(=O)c1cnc2ccc(C(=O)OC)cc2c1NCc1ccco1,–,–,–,–,–
c1cnc(SCCOc2ccc3c(c2)CCC3)nc1,–,·,·,46,·
C=CCn1c2ccccc2c2nnc(SCC(=O)Nc3c(C)n(C)n(-c4ccccc4)c3=O)nc21,3,·,·,·,·
Cc1cc(C)cc(OCC(=O)NCC2CCCO2)c1 (stereo unspecified),–,·,-4.78,·,–
